Experimental data from ChEMBL document CHEMBL1157556, “Synthesis and biological screening of a combinatorial library of beta-chlorovinyl chalcones as anticancer, anti-inflammatory and antimicrobial agents” (Bioorg Med Chem, 2010).
Values after ≈ are worked out from the molar mass of the structure shown.

Key:
[1] = test system: Aspergillus niger; assay: Antifungal activity against Aspergillus niger MTCC 1781 at 100 ug/ml after 48 hrs agar diffusion method; type: functional; conditions: for zone of inhibition at 100 µg/mL: MTCC 1781, 48 h, read-out: IZ
Method in brief: (§1)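 Fungal spore suspensions in sterile distilled water adjusted to 10⁶ cfu/mL; 0.1 mL spread on Sabouraud dextrose agar. Wells of 6 mm filled with 0.1 mL compound dilution in DMSO. DMSO (1%) control; nystatin (30 µg/mL) reference. Duplicate plates incubated at 28 °C for 48 h. Activity read as inhibition zone diameter in mm.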

[2] = test system: Aspergillus flavus; assay: Antifungal activity against Aspergillus flavus MTCC 2501 at 100 ug/ml after 48 hrs agar diffusion method; type: functional; conditions: for zone of inhibition at 100 µg/mL: MTCC 2501, 48 h, read-out: IZ; method in brief: as §1
[3] = test system: Trichoderma viride; assay: Antifungal activity against Trichoderma viride MTCC 167 at 100 ug/ml after 48 hrs agar diffusion method; type: functional; conditions: for zone of inhibition at 100 µg/mL: MTCC 167, 48 h, read-out: IZ; method in brief: as §1
[4] = test system: Penicillium chrysogenum; assay: Antifungal activity against Penicillium chrysogenum MTCC 1996 at 100 ug/ml after 48 hrs agar diffusion method; type: functional; conditions: for zone of inhibition at 100 µg/mL: MTCC 1996, 48 h, read-out: IZ; method in brief: as §1
[5] = test system: THP-1; assay: Antiinflammatory activity in human THP1 cells assessed as inhibition of LPS-induced IL6 release at 10 uM after 24 hrs by ELISA; type: functional; conditions: THP-1, 24 h
Method in brief: (§2)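 THP-1 cells grown in RPMI 1640 with 10% FBS, penicillin and streptomycin, then PMA-differentiated. Compounds in 0.5% DMSO preincubated 30 min at 37 °C before LPS (E. coli 0127:B8) stimulation. TNF-α and IL-6 release measured by kit per the manufacturer (BD Biosciences). Percent inhibition calculated relative to control. Dexamethasone 1 µM as reference.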

[6] = test system: THP-1; assay: Antiinflammatory activity in human THP1 cells assessed as inhibition of LPS-induced TNFalpha release at 10 uM after 24 hrs by ELISA; type: functional; conditions: THP-1, 24 h; method in brief: as §2
[7] = test system: THP-1; assay: Cytotoxicity against human THP1 cells assessed as CCK8 release at 10 uM after 24 hrs by ELISA; type: cell-based; conditions: thp-1, 24 h
Method in brief: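 Same THP-1 cytokine-assay cells, with compounds in 0.5% DMSO and LPS stimulation, were scored in parallel for cytotoxicity by CCK-8.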

[8] = test system: ACHN; assay: Anticancer activity against human ACHN cells at 10 uM after 48 hrs by propidium iodide fluorescence assay; type: functional
Method in brief: (§3)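 Propidium iodide DNA-fluorescence assay. Seeding 3000–7500 cells/well, 24 h recovery at 37 °C in 5% CO₂. Compounds in 0.1% DMSO added to triplicate wells at 10 µM. Flavopiridol 700 nM and gemcitabine 500 nM as reference inhibitors. Plates frozen at −80 °C for 24 h, thawed to room temperature, fluorescence read at excitation 530 nm and emission 620 nm. Percent cytotoxicity calculated.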

[9] = test system: PANC-1; assay: Anticancer activity against human PANC1 cells at 10 uM after 48 hrs by propidium iodide fluorescence assay; type: functional; method in brief: as §3
[10] = test system: Calu-1; assay: Anticancer activity against human Calu1 cells at 10 uM after 48 hrs by propidium iodide fluorescence assay; type: functional; method in brief: as §3
[11] = test system: NCI-H460; assay: Anticancer activity against human H460 cells at 10 uM after 48 hrs by propidium iodide fluorescence assay; type: functional; method in brief: as §3
[12] = test system: HCT-116; assay: Anticancer activity against human HCT116 cells at 10 uM after 48 hrs by propidium iodide fluorescence assay; type: functional; method in brief: as §3
[13] = test system: Escherichia coli; assay: Antibacterial activity against Escherichia coli MTCC 1650 after 24 hrs; type: functional; conditions: MTCC 1650, 24 h
Method in brief: (§4)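 Agar well diffusion on Mueller Hinton agar seeded with 0.1 mL of a 10⁵ cfu/mL suspension in 0.85% saline. Compounds dissolved in DMSO, final concentrations 25–250 µg/mL, 0.1 mL loaded per 6 mm well. DMSO (1%) control; tetracycline (10 µg/mL) reference. Duplicate plates incubated 24 h at 37 °C. Inhibition zone read in mm. MIC taken as lowest concentration giving complete growth inhibition.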

[14] = test system: Proteus vulgaris; assay: Antibacterial activity against Proteus vulgaris MTCC 1771 after 24 hrs; type: functional; conditions: MTCC 1771, 24 h; method in brief: as §4
[15] = test system: Klebsiella pneumoniae; assay: Antibacterial activity against Klebsiella pneumoniae NCIM 2957 after 24 hrs; type: functional; conditions: NCIM 2957, 24 h; method in brief: as §4
[16] = test system: Staphylococcus aureus; assay: Antibacterial activity against Staphylococcus aureus MTCC 96 after 24 hrs; type: functional; conditions: MTCC 96, 24 h; method in brief: as §4
[17] = test system: Bacillus subtilis; assay: Antibacterial activity against Bacillus subtilis MTCC 1789 after 24 hrs; type: functional; conditions: MTCC 1789, 24 h; method in brief: as §4
[18] = test system: Klebsiella pneumoniae; assay: Antibacterial activity against Klebsiella pneumoniae NCIM 2957 at 50 ug/ml after 24 hrs agar diffusion method; type: functional; conditions: NCIM 2957, 24 h, read-out: IZ; method in brief: as §4
[19] = test system: Staphylococcus aureus; assay: Antibacterial activity against Staphylococcus aureus MTCC 96 at 50 ug/ml after 24 hrs agar diffusion method; type: functional; conditions: MTCC 96, 24 h, read-out: IZ; method in brief: as §4
[20] = test system: Escherichia coli; assay: Antibacterial activity against Escherichia coli MTCC 1650 at 50 ug/ml after 24 hrs agar diffusion method; type: functional; conditions: MTCC 1650, 24 h, read-out: IZ; method in brief: as §4
[21] = test system: Proteus vulgaris; assay: Antibacterial activity against Proteus vulgaris MTCC 1771 at 50 ug/ml after 24 hrs agar diffusion method; type: functional; conditions: MTCC 1771, 24 h, read-out: IZ; method in brief: as §4
[22] = test system: Bacillus subtilis; assay: Antibacterial activity against Bacillus subtilis MTCC 1789 at 50 ug/ml after 24 hrs agar diffusion method; type: functional; conditions: MTCC 1789, 24 h, read-out: IZ; method in brief: as §4
[23] = test system: Candida albicans; assay: Antifungal activity against Candida albicans MTCC 227 at 100 ug/ml after 48 hrs agar diffusion method; type: functional; conditions: MTCC 227, 48 h, read-out: IZ; method in brief: as §1

Molecule	inhibition at 10 µM [5] [%]	inhibition at 10 µM [6] [%]	Activity [7] [%]	Activity [8] [%]	Activity [9] [%]	Activity [10] [%]	Activity [11] [%]	Activity [12] [%]	MIC [13] [µg/mL]	MIC [14] [µg/mL]	MIC [15] [µg/mL]	MIC [16] [µg/mL]	MIC [17] [µg/mL]	zone of inhibition at 50 µg/mL [18] [mm]	zone of inhibition at 50 µg/mL [19] [mm]	zone of inhibition at 100 µg/mL [2] [mm]	zone of inhibition at 100 µg/mL [3] [mm]	zone of inhibition at 50 µg/mL [20] [mm]	zone of inhibition at 50 µg/mL [21] [mm]	zone of inhibition at 50 µg/mL [22] [mm]	other results
NYSTATIN																					inhibition zone (IZ) [1]: 13 mm; inhibition zone (IZ) [2]: 16 mm; inhibition zone (IZ) [3]: 12 mm; inhibition zone (IZ) [4]: 14 mm
COc1ccc(C(=O)/C=C/C=C(\Cl)c2ccc(Br)cc2)cc1	97	66	30	39	25	29	20	20	50 (≈ 132 µM)	50 (≈ 132 µM)	50 (≈ 132 µM)	50 (≈ 132 µM)	50 (≈ 132 µM)	11	12	8	8				zone of inhibition at 100 µg/mL [4]: 12 mm
CN(C)[C@@H]1C(O)=C(C(N)=O)C(=O)[C@@]2(O)C(O)=C3C(=O)c4c(O)cccc4[C@@](C)(O)[C@H]3C[C@@H]12 [TETRACYCLINE]														20	18			15	16	18	
COc1ccc(C(=O)/C=C/C=C(\Cl)c2ccc(F)cc2)cc1	6	0	2	17	1	0	14	0	50 (≈ 158 µM)	50 (≈ 158 µM)	50 (≈ 158 µM)	50 (≈ 158 µM)	50 (≈ 158 µM)	15	16	15	14	11	16	15	zone of inhibition at 100 µg/mL [1]: 8 mm; zone of inhibition at 100 µg/mL [23]: 8 mm; zone of inhibition at 100 µg/mL [4]: 15 mm
COc1ccc(C(=O)/C=C/C=C(\Cl)c2ccc(F)cc2)c(OC)c1	44	0	0	30	23	36	26	14	50 (≈ 144 µM)	50 (≈ 144 µM)	50 (≈ 144 µM)	50 (≈ 144 µM)	50 (≈ 144 µM)			10		11	16	10	
COc1ccc(C(=O)/C=C/C=C(\Cl)c2ccc(OC)cc2OC)cc1	40	0	35	33	7	7	15	0	50 (≈ 139 µM)	50 (≈ 139 µM)	50 (≈ 139 µM)	50 (≈ 139 µM)	50 (≈ 139 µM)			10	12	10		12	zone of inhibition at 100 µg/mL [1]: 11 mm
COc1ccc(C(=O)/C=C/C=C(\Cl)c2ccc(OC)cc2)cc1	11	2	0	28	16	38	19	16	50 (≈ 152 µM)	50 (≈ 152 µM)	50 (≈ 152 µM)	50 (≈ 152 µM)	50 (≈ 152 µM)	12	12	14	14	17			zone of inhibition at 100 µg/mL [1]: 14 mm; zone of inhibition at 100 µg/mL [23]: 11 mm; zone of inhibition at 100 µg/mL [4]: 15 mm
COc1ccc(/C(Cl)=C/C=C/C(=O)c2ccc(OC)cc2OC)cc1	49	0	0	33	31	31	33	31	50 (≈ 139 µM)	50 (≈ 139 µM)	50 (≈ 139 µM)	50 (≈ 139 µM)	50 (≈ 139 µM)	12	12	12	14	14	15	20	zone of inhibition at 100 µg/mL [1]: 15 mm; zone of inhibition at 100 µg/mL [23]: 8 mm; zone of inhibition at 100 µg/mL [4]: 12 mm
COc1ccc(C(=O)/C=C/C=C(\Cl)c2ccc(Cl)cc2)c(OC)c1	43	0	0	37	32	32	21	26	50 (≈ 138 µM)	50 (≈ 138 µM)	50 (≈ 138 µM)	50 (≈ 138 µM)	50 (≈ 138 µM)	15	13	12	12	10	18	14	zone of inhibition at 100 µg/mL [1]: 14 mm; zone of inhibition at 100 µg/mL [4]: 14 mm
COc1ccc(C(=O)/C=C/C=C(\Cl)c2ccc(OC)cc2OC)c(OC)c1	27	0	0	26	23	24	18	29	50 (≈ 129 µM)	50 (≈ 129 µM)	50 (≈ 129 µM)	50 (≈ 129 µM)	50 (≈ 129 µM)						13		zone of inhibition at 100 µg/mL [1]: 13 mm
COc1ccc(C(=O)/C=C/C=C(\Cl)c2cccc(Cl)c2)cc1	3	1	35	22	18	20	26	31	50 (≈ 150 µM)	50 (≈ 150 µM)	50 (≈ 150 µM)	50 (≈ 150 µM)	50 (≈ 150 µM)	17	13	8	11	10	15	15	
COc1ccc(C(=O)/C=C/C=C(\Cl)c2ccc(Cl)cc2)cc1	95	67	28	35	30	32	33	29	50 (≈ 150 µM)	50 (≈ 150 µM)	50 (≈ 150 µM)	50 (≈ 150 µM)	50 (≈ 150 µM)	10		12	12				zone of inhibition at 100 µg/mL [1]: 13 mm; zone of inhibition at 100 µg/mL [23]: 10 mm; zone of inhibition at 100 µg/mL [4]: 12 mm
